# Dynein transport: blocks dynein driven cargo transport along microtubules; 3617.4 mouse cells, GR-EGFP nuclear translocation imaging; test concentration mostly 20 µM; stimulated with dexamethasone, 1 µM; active compounds read low; z-score, hits read low; 0.47% of 220,000 active; AID 1381;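 active = plate z-score of nuclear minus cytoplasmic receptor signal below a set negative limit, without overly bright fluorescence or cell loss, cut at about -3.5 in these data, passing the limit was not always enough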;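 also: z-score of nuclear minus cytoplasmic ring GR-EGFP intensity difference per well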
#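 medium = tetracycline-free induction medium containing charcoal-stripped FBS | probe or stimulus = dexamethasone, 1.0 µM final | timing = 48 h induction, then 1 h compound, then 30 min agonist, 37 °C | detection = automated 10x imaging of fixed Hoechst-stained cells | read-out basis = nuclear versus cytoplasmic GR-EGFP signal, averaged per well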
# B2AR ag: agonists of human beta-2 adrenergic receptor inducing internalization | P07550 | Am2.2-beta2AR cells, FAP receptor internalization, flow cytometry | response, % (concentration not given with the values) | 0.43% of 340,000 active | AID 504454;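 active = response above a set limit, near 3 SD of response in nonfluorescent compounds, cut at about 42% in these data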
# Mdm2-MdmX inh: inhibitors of human Mdm2/MdmX interaction. SaOS-2 split-luciferase Mdm2/MdmX complementation, luminescence. inhibition, % at 8 µM. 3% of 330,000 active;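 active = inhibition of at least 50% at 8 µM in the primary screen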
# Target sequence (O15151 whole entry, looked up): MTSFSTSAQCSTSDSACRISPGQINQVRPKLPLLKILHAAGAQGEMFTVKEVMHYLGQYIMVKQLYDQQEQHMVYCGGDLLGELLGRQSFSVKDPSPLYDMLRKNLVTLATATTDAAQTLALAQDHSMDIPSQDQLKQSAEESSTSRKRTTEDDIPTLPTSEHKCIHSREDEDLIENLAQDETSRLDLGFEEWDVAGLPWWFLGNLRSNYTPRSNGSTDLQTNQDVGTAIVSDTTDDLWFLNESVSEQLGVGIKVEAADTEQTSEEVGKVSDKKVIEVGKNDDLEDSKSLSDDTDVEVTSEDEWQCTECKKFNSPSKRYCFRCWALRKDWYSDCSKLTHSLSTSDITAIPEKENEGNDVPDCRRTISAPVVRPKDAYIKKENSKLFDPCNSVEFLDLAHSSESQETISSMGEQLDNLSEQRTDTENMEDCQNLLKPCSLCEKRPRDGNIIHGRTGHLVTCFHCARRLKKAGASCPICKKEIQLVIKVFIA
# Target sequence (Q00987 whole entry, looked up): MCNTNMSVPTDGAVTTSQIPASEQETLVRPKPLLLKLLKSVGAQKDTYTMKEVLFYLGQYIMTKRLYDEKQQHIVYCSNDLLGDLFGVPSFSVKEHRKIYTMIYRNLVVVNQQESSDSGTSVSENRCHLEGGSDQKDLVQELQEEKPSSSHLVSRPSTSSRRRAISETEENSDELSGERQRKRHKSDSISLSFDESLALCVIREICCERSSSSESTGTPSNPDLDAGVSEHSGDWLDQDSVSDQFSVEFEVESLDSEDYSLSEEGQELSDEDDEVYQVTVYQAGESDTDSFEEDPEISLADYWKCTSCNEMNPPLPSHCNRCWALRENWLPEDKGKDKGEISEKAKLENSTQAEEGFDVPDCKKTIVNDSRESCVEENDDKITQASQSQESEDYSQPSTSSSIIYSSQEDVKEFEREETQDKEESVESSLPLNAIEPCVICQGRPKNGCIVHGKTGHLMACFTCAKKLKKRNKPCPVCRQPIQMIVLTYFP
# Mdm2 ligase inh: Mdm2 E3 ligase (human) inhibition; signal enhancement, % at 5 µM; cell-based MDM2 ubiquitination luciferase reporter, 2 h; 0 = plate control, 100 = twice control, blank-subtracted; 0.11% of 210,000 active; Q00987;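 active = signal enhancement of 30% or more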;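 also: luminescence tracks abundance of the self-degrading MDM2-luciferase fusion protein; higher signal means inhibition of MDM2 E3 ligase activity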
#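 Material: Stable MDM2–luciferase fusion reporter cells | Amount: 2000 cells seeded into each well | Dosing: One concentration, 5 µM, with 0.2% DMSO | Incubation: 4 h cell settling then 2 h compound exposure, 37 °C | Measured by: Luciferase luminescence | Read-out basis: % enhancement relative to plate controls after blank subtraction | Benchmarks: Control and blank well means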
# CHOP UPR activ: activators of apoptotic arm of unfolded protein response (CHOP); CHO-CHOP luciferase reporter, UPR activation, luminescence; percent of tunicamycin response over DMSO baseline; activation, % at 10 µM; 0.34% of 330,000 active; AID 449763;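 active = at 10 µM dose, activation of 40% or more, normalized to positive control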;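 also: 100% = tunicamycin at 10 µg/mL and 0% = DMSO alone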
#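 Assay system: CHO cells with stable CHOP pathway luciferase reporter; Buffer or medium: F12 plus 10% serum; Times: 16-18 h cell attachment, then 6 h compound exposure, 37 °C; Signal: luciferase luminescence; Read-out basis: percent activation relative to tunicamycin control; Control set: tunicamycin high control, DMSO low control.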
# XBP1 UPR activ: adaptive UPR (XBP1) activation | CHO-XBP1 luciferase reporter, IRE1-XBP1 UPR activation, luminescence; percent of tunicamycin response, DMSO as zero | activation, % at 20 µM | 0.33% of 330,000 active;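 active = versus positive control, 20 µM dose yields 30% or more activation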;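 also: 100% = tunicamycin at 10 µg/mL and 0% = DMSO only wells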
#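 Assay system: CHO-XBP1 luciferase reporter cells; Schedule: 6 h treatment, 37 °C; Detection: glow luminescence from Steady-Glo reagent; Benchmarks: high control tunicamycin 10 µg/mL final, low control DMSO vehicle only.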
# Mdm2-MdmX conf: confirmation of human Mdm2/MdmX interaction inhibitors; Mdm2-MdmX binding, luminescent assay; inhibition, % at 8 µM; shares compounds with Mdm2-MdmX inh; 55% of 10,000 active; in the data active = inhibition above about 40%
# FLuc counter: full-length luciferase inhibition in Mdm2/MdmX counter-screen | 77% of 6,200 active | AID 504607 | SaOS-2 full-length luciferase counterscreen, luminescence | shares compounds with Mdm2-MdmX inh | inhibition, % at 8 µM;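 active = mean inhibition at 8 µM reaching about 37%, which flags the compound as non-specific, limit read from the data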;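 also: p53-null SaOS-2 cells with luciferase driven by a doxycycline-inducible promoter; compound on cells about two nights before reading with doxycycline added after day one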
# Active calls of the source: *; x = not tested or not shown. Most compounds without a hit are left out; they make up all but 3.7% or so of the library.
SMILES,Dynein transport,B2AR ag,Mdm2-MdmX inh,Mdm2 ligase inh,CHOP UPR activ,XBP1 UPR activ,Mdm2-MdmX conf,FLuc counter
C[C@H]1COC(=O)[C@H](NC(=O)OCC2c3ccccc3-c3ccccc32)C/C=C\C[C@H](CC(=O)N(CCO)Cc2ccccc2)C(=O)N1,x,5.7,9.3,x,2.1,-1.9,x,x
NC(=O)c1ccc(N=Nc2c(-c3ccccc3)[nH]n(-c3ccccc3)c2=O)cc1,0.313,x,92.5*,-17.5,2.4,3.9,84.9*,108.2*
Cc1cc(OCC(=O)N2CCN(c3ccccc3)CC2)c2c(C)cc(=O)oc2c1,x,-3.3,76.0*,x,3.1,2.6,6.8,x
O=C(NCC1CCCO1)c1c(O)c2ccccc2[nH]c1=O (centres undefined),0.0184,-3.9,-5.0,-10.2,1.9,-1.3,x,x
CN(C)CCCN(C(=O)c1ccc2c(c1)CCCC2)c1nc2cc3c(cc2s1)OCO3,x,13.3,64.1*,x,2.3,0.9,48.8*,56.1*
Cc1ccc(C)c(C2NC(=O)c3ccccc3N2)c1 (centres undefined),-0.389,5.7,50.2*,x,2.0,1.4,53.4*,54.9*
COC(=O)C1=C(C(=O)OC)[C@@H]2N(Cc3ccccc3)c3ccccc3[C@@]23C[C@@H](C(=O)OC)N(C(=O)COCc2ccccc2)C3=N1,-0.0772,1.0,62.9*,2.3,18.0,3.7,21.0,x
COc1ccc(NC(=O)CN2CCCC2)cc1,x,-1.4,8.8,x,2.7,0.5,x,x
O=C(CSc1ccccc1)N1CCN(S(=O)(=O)c2ccccc2F)CC1,x,0.3,5.9,x,1.0,4.4,x,x
CCOc1cc([N+](=O)[O-])cc(/C=N/NC(=O)c2c(-c3ccccc3)noc2C)c1O,x,2.4,56.7*,x,1.5,-6.7,21.1,x
CCc1csc(CCNC(=O)C2CCC(=O)N(Cc3cccc(C(F)(F)F)c3)C2)n1 (centres undefined),x,-6.3,8.3,x,-1.1,-1.4,x,x
Cc1occc1C(=O)N1CCN(S(=O)(=O)c2ccc(F)cc2)CC1,x,2.9,-31.1,x,0.5,-1.5,x,x
Cc1[nH]n(-c2ccc(Br)cc2)c(=O)c1/C=N/NC(=O)c1ccccc1,x,14.7,52.6*,x,10.8,0.1,51.7*,46.6*
COc1cccc(/C=N/NC(=O)c2cc(-c3cccn3C)n[nH]2)c1O,-0.25,18.3,53.1*,-22.1,1.7,-3.2,63.5*,32.4
O=C(COC(=O)C1CC(=O)N(Cc2ccco2)C1)Nc1nc(-c2ccc(F)cc2)cs1 (centres undefined),x,11.0,20.4,x,3.7,1.9,x,x
C1CCCCCC(NCCN2CCNCC2)CCCCC1,0.48,32.2,97.3*,-10.2,1.2,5.9,93.5*,23.0
CCn1c(=O)c2cc(C(=O)NCCCOC)sc2c2ccccc21,x,-7.1,64.1*,x,0.4,7.9,48.7*,103.0*
CC(C)(C)[C@H]1C=C(C(=O)NCc2nc3ccccc3[nH]2)O[C@@H](OCc2ccc(CO)cc2)C1,-0.387,8.3,52.7*,17.1,0.8,-1.7,53.5*,92.8*
CCc1ccc(/C=C2\SC(=S)N(CCC(=O)N3CCN(C)CC3)C2=O)cc1,-0.286,16.3,40.3,-26.4,1.9,4.1,x,x
O=C(Cc1c(F)cccc1Cl)OCC(=O)N1CCN(c2ccccc2)CC1,x,-0.9,-20.7,x,4.0,-0.4,x,x
CCOC(=O)c1ccc(NC(=O)Cn2nc(C)c3ccccc3c2=O)cc1,x,-5.9,15.9,x,-0.1,-3.0,x,x
Cc1cc(=O)oc2cc(OCC(=O)Nc3c(C)n(C)n(-c4ccccc4)c3=O)c(Cl)cc12,x,-2.7,16.5,x,-1.0,-1.7,x,x
N/C(=N\OC(=O)c1ccccc1)c1ccccn1,-0.0301,-5.0,41.6,-85.3,-10.2,-7.4,x,x
C[C@@H]1CN(S(=O)C(C)(C)C)[C@H](CCO)/C1=C\CCO (some centres undefined),x,-2.0,x,x,x,x,x,x
COc1cc(NC(=O)CCc2nnc3ccc(N4CCOCC4)nn23)cc(OC)c1OC,x,-5.1,9.6,x,1.3,-5.1,x,x
SMILES,Dynein transport,B2AR ag,Mdm2-MdmX inh,Mdm2 ligase inh,CHOP UPR activ,XBP1 UPR activ,Mdm2-MdmX conf,FLuc counter
COc1ccc(Nc2nccc(-c3ccc(C#N)cc3)n2)cc1,x,-3.1,26.5,x,-1.1,0.2,x,x
Cc1ccccc1COc1cccc(/C=N/NC(=O)c2nnn(-c3nonc3N)c2C)c1,x,3.8,50.7*,x,8.3,3.7,39.5,86.7*
CCOC(=O)C1CCN(CC(=O)Nc2cc(S(=O)(=O)N3CCCCC3)ccc2Cl)CC1,x,0.4,28.7,x,2.2,-1.5,x,x
O=C(c1ccc(Cl)c(NC2=NC3CS(=O)(=O)CC3S2)c1)N1CCN(c2ccc(F)cc2)CC1 (centres undefined),x,8.1,9.5,x,0.1,-4.3,x,x
CC(C)Cn1c(N)c(C(=O)NCC2CCCO2)c2nc3ccccc3nc21 (centres undefined),-0.213,11.6,52.2*,-1.1,2.1,0.1,21.4,x
Cc1ccc(N/N=C(\C#N)C(N)=S)cc1C,2.49,9.6,64.3*,-1.8,2.2,-0.6,52.9*,72.2*
Cc1ccc(-c2cc(C(F)F)n3ncc(C(=O)N4CCCc5ccccc54)c3n2)cc1,-0.1,-19.9,16.1,0.8,0.3,1.3,x,x
O=C(O)C1CCC(N2C(=O)c3cccc([N+](=O)[O-])c3C2=O)CC1 (centres undefined),x,-6.0,-8.8,x,-0.9,-4.1,x,x
O=C(CN1C(=O)/C(=C/c2cccc(Br)c2)SC1=S)NC1=NCCS1,-0.228,3.6,26.6,-15.2,1.1,-1.1,x,x
O=C(O)Cc1cn(-c2ccccc2)nc1-c1ccccc1,-0.761,-0.8,15.4,-0.6,0.4,-2.4,x,x
COc1ccc2nc(Nc3nc(CSc4nnnn4-c4ccccc4)cc(=O)[nH]3)nc(C)c2c1,-0.78,-1.2,48.9,-0.6,-1.0,3.7,x,x
O=C(CCl)N(c1ccccc1)c1c[nH]c2ccccc12,-2.79,0.9,100.3*,-2.5,-0.3,-9.8,99.3*,52.4*
CCOc1ccc(/C=N/NC(=O)c2nnn(-c3nonc3N)c2CN(C)C2CCCCC2)cc1,x,-6.6,11.4,x,-1.0,2.6,x,x
Cc1ccc(-c2c3c(nc4sc(C(N)=O)c(N)c24)CCC3)cc1,-0.833,-2.8,55.6*,-8.3,0.0,-4.1,55.5*,47.0*

# Source: PubChem BioAssay (several laboratories)
